# Assay results reported in ChEMBL document CHEMBL4425151, “Design, Synthesis, and Initial Evaluation of Affinity-Based Small-Molecule Probes for Fluorescent Visualization and Specific Detection of Keap1” (J Med Chem, 2016).
# Active and inactive are the calls of the source. The calls are words filed in the database; no cut-off is given here.
# How the values were obtained:
# [1] = target: T1, Kelch-like ECH-associated protein 1 (Homo sapiens, UniProt Q14145); assay: Inhibition of FITC-labeled 9-mer Nrf2 peptide amide binding to human KEAP1 kelch domain (322 to 609 residues) expressed in Escherichia coli Arctic(DE3) cells incubated for 30 mins by fluorescence polarization assay
# T1 sequence (Q14145 whole entry, the tested form may be a part): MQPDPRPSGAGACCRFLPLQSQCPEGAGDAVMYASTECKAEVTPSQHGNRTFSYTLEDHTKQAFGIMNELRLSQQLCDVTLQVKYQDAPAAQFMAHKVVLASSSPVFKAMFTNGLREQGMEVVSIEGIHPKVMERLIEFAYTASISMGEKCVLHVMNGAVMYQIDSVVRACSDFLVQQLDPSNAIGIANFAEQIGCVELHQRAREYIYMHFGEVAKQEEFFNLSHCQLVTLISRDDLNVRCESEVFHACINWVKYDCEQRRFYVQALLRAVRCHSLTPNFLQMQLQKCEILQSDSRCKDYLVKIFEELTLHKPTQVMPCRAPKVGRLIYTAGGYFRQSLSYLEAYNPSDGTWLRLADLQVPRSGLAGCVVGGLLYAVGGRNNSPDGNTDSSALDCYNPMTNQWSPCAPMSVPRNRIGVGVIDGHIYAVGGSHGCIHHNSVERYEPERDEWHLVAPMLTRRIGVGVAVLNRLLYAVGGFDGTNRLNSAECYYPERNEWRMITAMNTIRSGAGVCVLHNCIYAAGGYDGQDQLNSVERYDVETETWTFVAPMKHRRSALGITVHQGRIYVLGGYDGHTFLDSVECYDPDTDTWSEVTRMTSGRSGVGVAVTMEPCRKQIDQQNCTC
# [2] = target: T1, Kelch-like ECH-associated protein 1; assay: Binding affinity to KEAP1 kelch domain in cytoplasm of human NCM460 cells at 10 uM after 10 hrs by DAPI staining based confocal microscopic analysis; format: cell-based
# Summary of the method: (§1)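 NCM460 colonic cells exposed to the FITC probe at 10 µM for 10 h, then fixed. Keap1 primary antibody applied overnight at 4 °C, then Alexa Fluor-labelled goat anti-rabbit secondary for 1 h at 37 °C. Nuclei stained with DAPI. Imaged by laser scanning confocal microscopy at excitation 570 and 340 nm for co-localization. Three separate experiments.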
# [3] = target: T1, Kelch-like ECH-associated protein 1; assay: Binding affinity to KEAP1 kelch domain in nucleus of human NCM460 cells at 10 uM after 10 hrs by DAPI staining based confocal microscopic analysis; format: cell-based; summary of the method: as §1
# [4] = target: T1, Kelch-like ECH-associated protein 1; assay: Binding affinity to human KEAP1 kelch domain (322 to 609 residues) expressed in Escherichia coli Arctic(DE3) cells at 0.05 mM by isothermal titration calorimetry
# Summary of the method: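 ITC at 25 °C. Lyophilized Keap1 Kelch domain and the FITC probe both dissolved in 10 mM HEPES pH 7.4. Nineteen 2 µL injections of 0.05 mM probe, 2.5 min apart, stirred at 750 rpm, into cell holding 0.005 mM Kelch domain. Kd obtained from a 1:1 binding model fit.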
# [5] = target: T1, Kelch-like ECH-associated protein 1; assay: Binding affinity to human KEAP1 kelch domain (322 to 609 residues) expressed in Escherichia coli Arctic(DE3) cells by biolayer interferometry method
# Summary of the method: (§2)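 Biotinylated probe immobilized on super streptavidin biosensor tips. Sequence: baseline, loading, second baseline, Keap1 Kelch domain association (kon), then dissociation (koff). Six Keap1 concentrations tested, all at 30 °C. Kinetic constants fitted from the sensorgrams, and Kd taken as koff/kon.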
# [6] = target: T1, Kelch-like ECH-associated protein 1; assay: Binding affinity to human KEAP1 kelch domain (322 to 609 residues) expressed in Escherichia coli Arctic(DE3) cells assessed as association constant by biolayer interferometry method; summary of the method: as §2
# [7] = target: T1, Kelch-like ECH-associated protein 1; assay: Binding affinity to KEAP1 kelch domain in human NCM460 cells after 2 hrs by Western blot based affinity pulldown assay; format: cell-based
# Summary of the method: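 Streptavidin magnetic beads loaded with the biotin probe (50 µg/100 µL), 30 min at 4 °C, then free sites blocked with biotin. Beads incubated with NCM460 colonic cell lysate for 2 h at 4 °C with rotation and washed with TBS. Bound protein eluted in buffer with 2% SDS at 95 °C for 5 min. Analysed by SDS-PAGE and western blot with anti-Keap1 antibody.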
# [8] = target: T1, Kelch-like ECH-associated protein 1; assay: Binding affinity to human KEAP1 kelch domain (322 to 609 residues) expressed in Escherichia coli Arctic(DE3) cells assessed as dissociation constant by biolayer interferometry method; summary of the method: as §2
IC50 [1] [nM],Activity [2],Activity [3],Kd [4] [nM],EC50 [1] [nM],Activity [5],Kd [5] [nM],K [6] [×10⁴ /M/s],Activity [7],K [8] [×10⁻³ /s],SMILES
30.7,–,–,–,–,–,–,–,–,–,COc1ccc(S(=O)(=O)N(CC(=O)O)c2ccc(N(CC(=O)O)S(=O)(=O)c3ccc(NC(=O)CCCC(=O)NCCN)cc3)c3ccccc23)cc1
–,Active,Active,29.1,14.7,–,–,–,–,–,COc1ccc(S(=O)(=O)N(CC(=O)O)c2ccc(N(CC(=O)O)S(=O)(=O)c3ccc(NC(=O)CCCC(=O)NCCNC(=S)Nc4ccc5c(c4)C(=O)OC54c5ccc(O)cc5Oc5cc(O)ccc54)cc3)c3ccccc23)cc1
74,–,–,–,–,Dose-dependent effect,21.6,6.24,Active,1.35,COc1ccc(S(=O)(=O)N(CC(=O)O)c2ccc(N(CC(=O)O)S(=O)(=O)c3ccc(NC(=O)CCCC(=O)NCCNC(=O)CCCC[C@@H]4SC[C@@H]5NC(=O)N[C@@H]54)cc3)c3ccccc23)cc1
